The record followed here is ChEMBL document CHEMBL4270517, “New 6- and 7-heterocyclyl-1H-indole derivatives as potent tubulin assembly and cancer cell growth inhibitors” (Eur J Med Chem, 2018).

The structures appear in SMILES notation. pIC50: −log10 of the molar value. Activity calls are given as the source filed them. The rule behind the calls is not given here.

Assay [1] addresses T1, Tubulin (Homo sapiens) (UniProt P68371+Q9H4B7+P0DPH7+P68366+Q13509+Q71U36+P04350+Q3ZCM7+P07437+P68363+Q9BQE3+Q6PEY2+Q13885+Q9BVA1+Q9BUF5). Description: Inhibition of [3H]colchicine binding to tubulin (unknown origin) at 5 uM after 10 mins relative to control. It is filed as protein-complex assay.
A further assay deals with Tubulin. Description: Inhibition of tubulin polymerization (unknown origin) preincubated for 15 mins followed by GTP addition measured for 20 mins by spectrophotometric method. It is filed as protein-complex assay, Homo sapiens. The method in brief:
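Purified tubulin at 10 µM in 0.8 M monosodium glutamate pH 6.6 with 4% DMSO and varying compound; preincubated 15 min at 30 °C, chilled on ice, GTP to 0.4 mM added, turbidity at 350 nm followed 20 min at 30 °C. Extent of assembly measured; IC50 derived.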

Another assay has as its system HepG2. Description: Growth inhibition of human HepG2 cells after 48 hrs by MTT assay. It is filed as functional, cell-based. The note with it: HepG2, 48 h. In general terms: Tetrazolium assays rely on reduction of a dye to a coloured formazan, in cell work by metabolically active cells.
Another assay relates to NCI/ADR-RES. Description: Growth inhibition of human NCI/ADR-RES cells after 96 hrs by trypan blue exclusion assay. The class given is functional, cell-based.
The test system of a further assay is OVCAR-8. Description: Growth inhibition of human OVCAR8 cells after 96 hrs by trypan blue exclusion assay. It is filed as functional, cell-based. The conditions noted are these: OVCAR-8, 96 h.
For the next assay, the system named is MCF7. Description: Growth inhibition of human MCF7 cells after 96 hrs by trypan blue exclusion assay. The conditions noted are these: MCF7, 96 h. It is filed as functional, cell-based.
Assay [2] concerns the target T1, Tubulin (Homo sapiens). Description: Inhibition of tubulin polymerization in human HeLa cells assessed as fragmented or multipolar spindles formation at 20 to 50 nM by DAPI staining based immunofluorescence analysis. The class given is cell-based. The method in brief:
(§1)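 HeLa cells on poly-L-lysine coverslips treated 24 h with 20–100 nM compound, fixed in methanol 6 min, immunostained for α-tubulin (FITC secondary), DNA counterstained with DAPI; spindle and microtubule morphology of mitotic cells examined by epifluorescence microscopy with 100× oil objective.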

In assay [3] the target is T1, Tubulin (Homo sapiens). Description: Inhibition of tubulin polymerization in human HeLa cells assessed as microtubule asters formation at 100 nM by DAPI staining based immunofluorescence analysis. The class given is cell-based. A digest of the protocol:
as §1

Assay [4] has as its target T1, Tubulin (Homo sapiens). Description: Inhibition of tubulin polymerization in human HeLa cells assessed as formation of sparse tubulin foci at >= 50 nM by DAPI staining based immunofluorescence analysis. The class given is cell-based. The method in brief: as §1
Assay [5] deals with T1, Tubulin (Homo sapiens). Description: Inhibition of tubulin polymerization in human HeLa cells assessed as fragmented or multipolar spindles formation at 20 nM by DAPI staining based immunofluorescence analysis. The class given is cell-based. A digest of the protocol: as §1
In the next assay the test system is HeLa. Description: Induction of cell death in human HeLa cells at 20 nM after 24 hrs by annexin V-FITC staining based flow cytometry. For orientation: A flow cytometer gives signals particle by particle.

Turning to `COc1cc(Sc2c[nH]c3cc(-c4ccoc4)ccc23)cc(OC)c1OC`, the inhibition (as a rule, the percentage by which the read-out fell short of the control) at Tubulin (Homo sapiens) [1] stood at 90%. Besides, the pIC50 (in general, the negative decadic logarithm of the IC50, by convention in mol/L) against Tubulin was 5.64.
The molecule `COc1cc(C(=O)c2c[nH]c3cc(-c4ccsc4)ccc23)cc(OC)c1OC` displayed an inhibition at Tubulin (Homo sapiens) [1] of 94%. The molecule also had a pIC50 against Tubulin of 6.22.
Molecule `COc1cc(C(=O)c2c[nH]c3c(-c4ccco4)cccc23)cc(OC)c1OC` yielded an inhibition on Tubulin (Homo sapiens) [1] of 70%.
As for `CC(=O)O[C@H]1C(=O)[C@@]2(C)[C@H]([C@H](OC(=O)c3ccccc3)[C@]3(O)C[C@H](OC(=O)[C@H](O)[C@@H](NC(=O)c4ccccc4)c4ccccc4)C(C)=C1C3(C)C)[C@]1(OC(C)=O)CO[C@@H]1C[C@@H]2O` [PACLITAXEL], the pIC50 was 5.58 in the assay on HepG2, 5.51 in the assay on NCI/ADR-RES, 8.40 with OVCAR-8 and 8.26 with MCF7.
For `COc1ccc(/C=C\c2cc(OC)c(OC)c(OC)c2)cc1O` [COMBRETASTATIN A4], the pIC50 in the assay on NCI/ADR-RES is 8.46; in the assay with OVCAR-8 it was 8.40; in the assay on MCF7, 7.89 to 8.30.
For `COc1cc(Sc2c(-c3cccs3)[nH]c3ccccc23)cc(OC)c1OC`, the inhibition on Tubulin (Homo sapiens) [1] worked out at 88%. This molecule had a pIC50 against Tubulin of 6.13.
As to `COc1cc(Sc2c[nH]c3ccc(-c4ccoc4)cc23)cc(OC)c1OC`, the inhibition on Tubulin (Homo sapiens) [1] is 63%. At Tubulin, this molecule had a pIC50 of 5.74.
For `COc1cc(C(=O)c2c[nH]c3cc(-c4ccoc4)ccc23)cc(OC)c1OC`, in that order: 96% and 6.21.
For `COc1cc(C(=O)c2c[nH]c3cc(-c4ccco4)ccc23)cc(OC)c1OC`, in that order: 96% and 6.12.
With `COc1cc(Sc2c[nH]c3c(-c4cccs4)cccc23)cc(OC)c1OC`, the inhibition entry on Tubulin (Homo sapiens) [2] and at Tubulin (Homo sapiens) [3] was “Active” throughout. The molecule also displayed an inhibition at Tubulin (Homo sapiens) [1] of 89%. Also, the pIC50 on Tubulin was 6.24.
`COc1cc(C(=O)c2c[nH]c3c(-c4cccs4)cccc23)cc(OC)c1OC` displayed an inhibition on Tubulin (Homo sapiens) [1] of 48%. For the same molecule, the pIC50 against Tubulin was 5.59.
For the molecule `COc1cc(Sc2c[nH]c3cc(-c4ccco4)ccc23)cc(OC)c1OC`, the inhibition at Tubulin (Homo sapiens) [1] came to 97%. The pIC50 against Tubulin was 6.23.
At Tubulin (Homo sapiens) [1], `COc1cc(Sc2c[nH]c3c(-c4ccco4)cccc23)cc(OC)c1OC` gave an inhibition of 95%. The pIC50 against Tubulin was 6.19.
`COc1cc(Sc2c[nH]c3cc(-c4ccsc4)ccc23)cc(OC)c1OC` registered an inhibition at Tubulin (Homo sapiens) [1] of 97%. For the same molecule, the inhibition entry on Tubulin (Homo sapiens) [4] and on Tubulin (Homo sapiens) [5] was “Active” throughout. Further, the pIC50 on Tubulin is 6.24.
`COc1cc(C(=O)c2c[nH]c3c(-c4ccoc4)cccc23)cc(OC)c1OC`: the inhibition at Tubulin (Homo sapiens) [1] was 29%. In addition, the pIC50 against Tubulin was 5.52.
Taken in the same sequence, the figures for `COc1cc(Sc2c[nH]c3c(-c4ccoc4)cccc23)cc(OC)c1OC` were 86% and 5.89.
As for `COc1cc(Sc2c[nH]c3ccc(-c4ccsc4)cc23)cc(OC)c1OC`, the inhibition on Tubulin (Homo sapiens) [1] was found to be 72%. This molecule also gave a pIC50 at Tubulin of 5.77.
Regarding `CC[C@]1(O)C[C@@H]2CN(CCc3c([nH]c4ccccc34)[C@@](C(=O)OC)(c3cc4c(cc3OC)N(C)[C@H]3[C@@](O)(C(=O)OC)[C@H](OC(C)=O)[C@]5(CC)C=CCN6CC[C@]43[C@@H]65)C2)C1`, the outcome in the assay with HeLa was Active.
In turn, `COc1cc(Sc2c[nH]c3c(-c4ccsc4)cccc23)cc(OC)c1OC` yielded an inhibition at Tubulin (Homo sapiens) [1] of 77%. This molecule showed a pIC50 at Tubulin of 5.89.
Consider `COc1cc(C(=O)c2c[nH]c3c(-c4ccsc4)cccc23)cc(OC)c1OC`, for which the pIC50 on Tubulin was 5.21.
`COc1cc(C(=O)c2c[nH]c3cc(-c4cccs4)ccc23)cc(OC)c1OC`: on Tubulin (Homo sapiens) [1], the inhibition was determined as 96%. In addition, the pIC50 against Tubulin is 6.42.
`COc1cc(Sc2c[nH]c3ccc(-c4cccs4)cc23)cc(OC)c1OC` returned an inhibition at Tubulin (Homo sapiens) [1] of 76%. For the same molecule, on Tubulin, the pIC50 was 5.89.
In the case of `COc1cc(Sc2c[nH]c3cc(-c4cccs4)ccc23)cc(OC)c1OC`, the inhibition on Tubulin (Homo sapiens) [1] turned out to be 95%. Further, on Tubulin, the pIC50 is 6.33.
Taken in the same sequence, the figures for `COc1cc(Sc2c[nH]c3ccc(-c4ccco4)cc23)cc(OC)c1OC` were 81% and 6.06.
